Data on 16 molecules can be found in ChEMBL document CHEMBL1156338 (J Med Chem, 2010).

Series [1] has as its target Tyrosine-protein kinase Lck (Homo sapiens, UniProt P06239). Description: Binding affinity to Lck by scintillation proximity assay. On the technique in general: In a scintillation proximity assay essentially only radioactivity close to the scintillant gives light.
Series [2] concerns the target Mast/stem cell growth factor receptor Kit (Homo sapiens, UniProt P10721). Description: Binding affinity to c-Kit by scintillation proximity assay.
Series [3] concerns the target Vascular endothelial growth factor receptor 2 (Homo sapiens, UniProt P35968). Description: Binding affinity to Kdr by scintillation proximity assay.
Series [4] addresses T1, Mitogen-activated protein kinase 14 (Homo sapiens, UniProt Q16539). The experiment in a line: Binding affinity to p38alpha by scintillation proximity assay.
Series [5] has as its target T1, Mitogen-activated protein kinase 14. The experiment in a line: Inhibition of human recombinant p38alpha-mediated […] phosphorylation after 1 hr by HTRF assay.
Series [6] in a line: Volume of distribution at steady state in Sprague-Dawley rat at 2 mg/kg, iv. Format: ADME, organism-based. Also on record: dose 2 mg/kg, route intravenous. The note with it: in vivo, read-out: Vdss.
Series [7] is described as follows: AUC (0 to infinity) in Sprague-Dawley rat at 2 mg/kg, po. In kind it is ADME, organism-based. On the set-up: time infinity, dose 2 mg/kg, route oral. The following applies: plasma.
Another series concerns Blood. Description: Inhibition of IL-8 production in TNFalpha challenged human whole blood after 16 to 18 hrs. Format: functional, tissue-based. The procedure, abridged:
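Heparinized blood from healthy nonmedicated donors, 50% final in RPMI 1640 with 10% human AB serum. Ten-point compound titration preincubated 1 h at 37 C, 5% CO2, then TNF-alpha 1 nM final added for 16-18 h. Plasma IL-8 measured by electrochemiluminescent antibody sandwich assay; IC50 is the mean of at least three independent dose-response curves.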

A further series deals with THP-1. Description: Inhibition of LPS-induced TNFalpha production in human THP1 cells after 3 hrs. Format: functional, cell-based. The procedure, abridged: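 THP-1 cells at 1.5 x 10^6/mL in RPMI 1640, 10% heat-inactivated FBS, NEAA, 30 μM βME. 3-fold serial compound dilutions in DMSO, then LPS stimulation for 3 h at 37 C, 5% CO2. Secreted TNF-alpha read by electrochemiluminescent immunoassay; percent of DMSO control; IC50 is the mean of at least three independent curves.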

Series [8] in a line: Clearance in Sprague-Dawley rat at 2 mg/kg, iv. In kind it is ADME, organism-based. Also on record: dose 2 mg/kg, route intravenous. The note with it: in vivo.
Series [9] in a line: Half life in Sprague-Dawley rat at 2 mg/kg, iv. The note with it: in vivo. Format: ADME, organism-based. On the set-up: dose 2 mg/kg, route intravenous.
Series [10] in a line: Oral bioavailability in Sprague-Dawley rat at 2 mg/kg. Format: ADME, organism-based. The note with it: in vivo.
The target of series [11] is T2, Nuclear receptor subfamily 1 group I member 2 (Homo sapiens, UniProt O75469).
T2 sequence (O75469 whole entry): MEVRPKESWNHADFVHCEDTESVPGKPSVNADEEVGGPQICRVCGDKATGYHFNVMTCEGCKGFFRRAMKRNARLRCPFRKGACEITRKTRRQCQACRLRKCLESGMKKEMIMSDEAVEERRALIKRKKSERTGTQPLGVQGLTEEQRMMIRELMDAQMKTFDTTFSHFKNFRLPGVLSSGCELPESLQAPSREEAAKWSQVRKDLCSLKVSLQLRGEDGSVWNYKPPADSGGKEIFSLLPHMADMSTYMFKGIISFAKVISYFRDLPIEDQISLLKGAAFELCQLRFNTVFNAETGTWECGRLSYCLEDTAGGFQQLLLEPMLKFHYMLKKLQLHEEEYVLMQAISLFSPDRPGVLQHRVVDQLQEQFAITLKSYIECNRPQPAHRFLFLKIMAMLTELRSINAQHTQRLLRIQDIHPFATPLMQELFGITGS
The experiment in a line: Transactivation of human PXR expressed in HepG2 cells after 24 hrs by luciferase reporter gene assay. In kind it is cell-based. The note with it: hepg2, 24 h. The procedure, abridged:
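HepG2 cells transfected with a CYP3A4-promoter luciferase reporter and human PXR cDNA. Compound added from DMSO stocks to final 2 and 10 μM in buffer and incubated 24 h. Luciferase activity read by chemiluminescence and reported as percent of the rifampin (10 μM) positive control.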

A further series concerns the target Cytochrome P450 3A4 (Homo sapiens, UniProt P08684). The experiment in a line: Inhibition of CYP3A4. In kind it is ADME.
Series [12] in a line: Plasma protein binding in human by ultrafiltration method. In kind it is ADME, cell-free. The following applies: read-out: PPB (converted).
Series [13] is described as follows: Plasma protein binding in rat by ultrafiltration method. In kind it is ADME, cell-free. The note with it: read-out: PPB (converted).
The nature of series [14]: in vitro. The following applies: human, Caco-2.
Series [15] can be described thus: in vitro. The note with it: human, Caco-2. This is another data set of the same source.
Where [16] appears, read: Homo sapiens, Blood, read-out: IC50.
Setting [17] is: Homo sapiens, THP-1, 3 h, read-out: IC50.

T1 sequence (Q16539 whole entry): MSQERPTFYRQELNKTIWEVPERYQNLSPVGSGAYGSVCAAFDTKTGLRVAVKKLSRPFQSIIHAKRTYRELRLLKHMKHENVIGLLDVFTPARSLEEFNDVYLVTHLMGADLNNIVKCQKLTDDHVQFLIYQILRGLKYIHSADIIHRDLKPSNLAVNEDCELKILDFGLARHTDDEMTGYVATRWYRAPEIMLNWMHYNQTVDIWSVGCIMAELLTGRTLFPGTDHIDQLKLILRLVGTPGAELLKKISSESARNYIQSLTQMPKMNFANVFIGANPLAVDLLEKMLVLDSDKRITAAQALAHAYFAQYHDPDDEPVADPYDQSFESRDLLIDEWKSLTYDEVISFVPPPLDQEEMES
Mast/stem cell growth factor receptor Kit, sequence (P10721 whole entry): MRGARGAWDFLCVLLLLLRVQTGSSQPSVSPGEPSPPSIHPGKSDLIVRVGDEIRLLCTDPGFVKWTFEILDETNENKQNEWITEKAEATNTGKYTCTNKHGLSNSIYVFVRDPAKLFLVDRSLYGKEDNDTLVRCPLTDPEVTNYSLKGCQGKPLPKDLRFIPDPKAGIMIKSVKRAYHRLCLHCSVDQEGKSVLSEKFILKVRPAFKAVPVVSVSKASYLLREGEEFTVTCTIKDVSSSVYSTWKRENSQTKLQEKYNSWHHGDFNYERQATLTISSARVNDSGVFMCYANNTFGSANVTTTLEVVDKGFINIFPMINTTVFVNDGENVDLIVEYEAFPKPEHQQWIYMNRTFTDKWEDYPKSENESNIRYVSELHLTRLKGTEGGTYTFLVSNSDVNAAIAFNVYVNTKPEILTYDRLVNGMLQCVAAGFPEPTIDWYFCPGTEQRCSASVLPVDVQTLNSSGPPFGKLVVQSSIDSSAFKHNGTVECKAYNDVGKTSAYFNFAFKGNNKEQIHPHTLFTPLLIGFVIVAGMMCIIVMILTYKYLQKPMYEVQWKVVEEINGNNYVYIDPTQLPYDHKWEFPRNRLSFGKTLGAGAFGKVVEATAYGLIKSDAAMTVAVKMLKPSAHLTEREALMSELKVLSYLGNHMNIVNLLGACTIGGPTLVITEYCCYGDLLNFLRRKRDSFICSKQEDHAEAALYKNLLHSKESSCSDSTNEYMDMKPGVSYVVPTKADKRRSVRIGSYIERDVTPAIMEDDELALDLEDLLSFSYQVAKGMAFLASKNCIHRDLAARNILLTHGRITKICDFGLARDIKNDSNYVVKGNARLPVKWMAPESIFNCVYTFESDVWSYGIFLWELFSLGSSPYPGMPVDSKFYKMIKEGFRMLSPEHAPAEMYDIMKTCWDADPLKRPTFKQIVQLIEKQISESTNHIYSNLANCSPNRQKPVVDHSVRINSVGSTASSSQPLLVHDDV
Vascular endothelial growth factor receptor 2, sequence (P35968 whole entry): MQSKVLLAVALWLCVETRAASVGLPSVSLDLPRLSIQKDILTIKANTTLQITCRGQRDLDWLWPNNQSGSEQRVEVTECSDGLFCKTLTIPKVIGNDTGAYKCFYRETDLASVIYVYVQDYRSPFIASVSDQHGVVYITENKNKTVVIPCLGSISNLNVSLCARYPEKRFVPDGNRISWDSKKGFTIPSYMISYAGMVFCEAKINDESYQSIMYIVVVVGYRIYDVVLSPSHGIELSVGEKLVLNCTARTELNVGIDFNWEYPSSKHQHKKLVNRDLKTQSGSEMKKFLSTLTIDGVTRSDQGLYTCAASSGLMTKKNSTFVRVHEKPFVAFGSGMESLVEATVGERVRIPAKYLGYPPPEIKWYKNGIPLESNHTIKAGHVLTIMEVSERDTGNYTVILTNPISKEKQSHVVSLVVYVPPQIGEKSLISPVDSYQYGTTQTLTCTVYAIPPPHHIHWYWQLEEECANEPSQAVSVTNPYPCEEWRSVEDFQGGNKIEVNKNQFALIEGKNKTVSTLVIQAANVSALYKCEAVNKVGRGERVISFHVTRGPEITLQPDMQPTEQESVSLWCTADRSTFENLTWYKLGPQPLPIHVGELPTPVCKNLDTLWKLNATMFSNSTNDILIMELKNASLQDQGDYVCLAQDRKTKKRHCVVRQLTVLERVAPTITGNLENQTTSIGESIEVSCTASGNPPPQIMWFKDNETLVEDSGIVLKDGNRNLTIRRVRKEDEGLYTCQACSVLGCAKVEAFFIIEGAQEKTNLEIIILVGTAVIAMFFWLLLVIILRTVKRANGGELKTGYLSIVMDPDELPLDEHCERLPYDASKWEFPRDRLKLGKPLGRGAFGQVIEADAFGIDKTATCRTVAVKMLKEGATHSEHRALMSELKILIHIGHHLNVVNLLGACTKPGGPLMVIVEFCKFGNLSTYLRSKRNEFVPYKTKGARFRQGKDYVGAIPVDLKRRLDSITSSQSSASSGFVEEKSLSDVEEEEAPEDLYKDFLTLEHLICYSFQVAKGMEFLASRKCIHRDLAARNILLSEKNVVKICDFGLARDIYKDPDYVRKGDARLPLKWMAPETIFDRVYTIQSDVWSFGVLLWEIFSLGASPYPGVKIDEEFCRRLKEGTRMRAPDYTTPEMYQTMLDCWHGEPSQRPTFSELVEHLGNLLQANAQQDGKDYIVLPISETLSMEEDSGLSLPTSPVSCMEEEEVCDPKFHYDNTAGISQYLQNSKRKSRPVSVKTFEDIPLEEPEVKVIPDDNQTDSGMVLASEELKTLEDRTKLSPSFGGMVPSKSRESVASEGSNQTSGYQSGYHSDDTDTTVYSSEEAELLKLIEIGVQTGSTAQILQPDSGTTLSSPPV
Tyrosine-protein kinase Lck, sequence (P06239 whole entry): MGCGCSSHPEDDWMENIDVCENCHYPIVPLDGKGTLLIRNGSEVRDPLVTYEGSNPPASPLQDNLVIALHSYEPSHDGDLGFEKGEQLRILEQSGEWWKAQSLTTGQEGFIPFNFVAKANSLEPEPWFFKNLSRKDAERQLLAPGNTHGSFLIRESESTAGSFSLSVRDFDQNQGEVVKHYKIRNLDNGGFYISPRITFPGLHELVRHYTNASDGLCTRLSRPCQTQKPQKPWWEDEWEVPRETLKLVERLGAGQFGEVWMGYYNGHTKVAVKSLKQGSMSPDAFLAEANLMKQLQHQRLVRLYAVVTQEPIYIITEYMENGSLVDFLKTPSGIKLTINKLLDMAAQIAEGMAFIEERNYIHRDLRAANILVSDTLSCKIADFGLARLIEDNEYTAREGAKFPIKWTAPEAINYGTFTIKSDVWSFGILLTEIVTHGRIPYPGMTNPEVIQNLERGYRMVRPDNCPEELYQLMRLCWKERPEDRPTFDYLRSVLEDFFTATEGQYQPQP
Cytochrome P450 3A4, sequence (P08684 whole entry): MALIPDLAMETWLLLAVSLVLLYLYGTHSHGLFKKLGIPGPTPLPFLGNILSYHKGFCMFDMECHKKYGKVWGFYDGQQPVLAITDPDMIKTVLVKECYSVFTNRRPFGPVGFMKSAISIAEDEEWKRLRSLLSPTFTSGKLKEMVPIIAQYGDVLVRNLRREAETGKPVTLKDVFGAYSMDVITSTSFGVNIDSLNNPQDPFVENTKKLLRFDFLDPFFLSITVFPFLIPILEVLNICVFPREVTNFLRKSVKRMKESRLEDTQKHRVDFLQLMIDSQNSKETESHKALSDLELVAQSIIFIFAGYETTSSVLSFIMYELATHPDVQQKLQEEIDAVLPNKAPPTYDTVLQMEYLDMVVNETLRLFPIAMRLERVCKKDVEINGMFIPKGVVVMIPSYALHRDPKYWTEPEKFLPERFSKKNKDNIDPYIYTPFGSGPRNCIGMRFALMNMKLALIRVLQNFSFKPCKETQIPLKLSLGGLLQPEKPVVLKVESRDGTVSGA

A word on the Kd: it is a measure of binding affinity in units of concentration. Read a low Kd as tighter binding. On to `Cc1ccc(C(=O)NC2CC2)cc1-c1cc2cnn(-c3ccccc3F)c2n(C)c1=O`, for which the Kd turned out to be 40000 nM in [1], 1700 nM in [2], 40000 nM in [3] and 0.18 nM in series [4].
The term Ki denotes a measure of affinity in units of concentration, obtained from inhibition or displacement. The term AUC(0-inf) denotes total exposure, with the tail of the curve extrapolated. The low end stands for less exposure, the high end for more exposure. By IC50 is commonly meant the concentration that inhibits the measured activity by half. As usually defined, the clearance is a measure of how efficiently the substance is removed, as volume per time. A high value points to a high capacity for elimination. As a reminder, the half-life is the time in which the quantity being followed falls by half. Higher therefore signals slow loss. By bioavailability is commonly meant dose-corrected exposure relative to a reference, in per cent. A higher bioavailability goes with good availability. On to `CNc1noc2c(-c3cc4cnn(-c5c(F)cccc5F)c4n(C)c3=O)c(C)ccc12`, for which, in series [5], the Ki was determined as 2 nM. For the same molecule, in series [6], the Vd was determined as 1.89 L/kg. Moreover, the AUC(0-inf) in series [7] worked out at 515 ng·h/mL. Besides, the IC50 in the series with Blood worked out at 5.4 nM; in the series on THP-1 (thp-1), 1.2 nM. In series [8], this molecule gave a clearance of 17.6 mL/min/kg. The half-life in series [9] is 3.5 h. Also, the bioavailability in series [10] worked out at 27%.
In the case of `Cc1ccc(C(=O)Nc2ccon2)cc1-c1cc2cnn(-c3c(F)cccc3F)c2n(C)c1=O`, the inhibitory constant (Ki) in series [5] was determined as 1 nM. Moreover, the results for the IC50 in the series with Blood (setting [16]) and in the series with THP-1 (setting [17]) were 1.5 nM and 0.3 nM, respectively.
`Cc1ccc(C(N)=O)cc1-c1cc2cnn(-c3c(F)cccc3F)c2n(C)c1=O`: the Ki in series [5] amounted to 1.5 nM. For the same molecule, in [6], the Vd came out at 1.1 L/kg. For the same molecule, the AUC(0-inf) in series [7] stood at 2390 ng·h/mL. For the same molecule, the results for the concentration for half-maximal inhibition (IC50) in the series with Blood (setting [16]) and in the series on THP-1 (setting [17]) were 6.4 nM and 3.9 nM, respectively. This molecule also had a clearance in [8] of 5.2 mL/min/kg. For the same molecule, the half-life in [9] is 2.4 h. This molecule came in with a bioavailability in series [10] of 37%.
For `CCn1c(=O)c(-c2cc(C(=O)NC3CC3)ccc2C)cc2cnn(-c3ccc(F)cc3F)c21`, the Ki in [5] came out at 0.6 nM. In addition, the Activity entry in series [11] is “Not Active”. In addition, the IC50 in the series with Blood (setting [16]) was 2.4 nM; with THP-1 (setting [17]), 0.5 nM; against Cytochrome P450 3A4, 1600 nM.
As for `Cc1ccc(C(=O)NC2CC2)cc1-c1cc2cnn(-c3ccccc3Cl)c2n(C)c1=O`, the Ki in series [5] came to 0.9 nM. Besides, the 50% inhibitory concentration (IC50) in the series on Blood (setting [16]) is 8.7 nM; in the series on THP-1 (setting [17]), 1.1 nM.
Regarding `Cn1c(=O)c(-c2cc(C(=O)NC3CC3)ccc2Cl)cc2cnn(-c3c(F)cccc3F)c21`, in series [6], the Vd came to 1.47 L/kg. In [7], this molecule showed an AUC(0-inf) of 8860 ng·h/mL. Moreover, in the series on THP-1 (setting [17]), the half-maximal inhibitory concentration (IC50) worked out at 0.9 nM. In series [8], this molecule gave a clearance of 2.75 mL/min/kg. For the same molecule, the figures for the fraction unbound in series [12] and in series [13] were 0.038 and 0.032, respectively. The same molecule showed a half-life in series [9] of 6.3 h. Further, the bioavailability in series [10] amounted to 73%.
Turning to `Cc1ccc(C(=O)O)cc1-c1cc2cnn(-c3c(F)cccc3F)c2n(C)c1=O`, the Ki in series [5] was determined as 458 nM. Also, the 50% inhibitory concentration (IC50) was above 2500 nM in the series with Blood (setting [16]) and 631 nM in the series with THP-1 (setting [17]).
A word on the Papp B→A: it is the apparent permeability from the basolateral to the apical side of a cell layer. For orientation: Papp A→B means how fast a substance crosses the layer from the apical side. A low value points to poor permeation. Turning to `Cc1ccc(C(=O)NC2CC2)cc1-c1cc2cnn(-c3ccc(F)cc3F)c2n(C)c1=O`, the Vd in series [6] is 1.69 L/kg. For the same molecule, the AUC(0-inf) in series [7] turned out to be 5120 ng·h/mL. The molecule also registered a Papp B→A in the series “in vitro [14]” of 29 ×10⁻⁶ cm/s. In addition, the values for the half-maximal inhibitory concentration (IC50) with Blood (setting [16]) and in the series on THP-1 (setting [17]) were 3.9 nM and 1.5 nM, respectively. The clearance in series [8] is 2.88 mL/min/kg. Moreover, the equilibrium dissociation constant (Kd) in [1] was 40000 nM; in [2], 13000 nM; in series [3] it was 40000 nM. Further, the apparent permeability from apical to basolateral (Papp A→B) in “in vitro [15]” came to 20 ×10⁻⁶ cm/s. Moreover, the fraction unbound in series [12] was 0.07; in [13] it was 0.075. For the same molecule, the half-life in [9] was 7.7 h. In series [10], this molecule gave a bioavailability of 73%.
`Cc1c(F)cc(C(=O)NC2CC2)cc1-c1cc2cnn(-c3c(F)cccc3F)c2n(C)c1=O`: the Ki in series [5] is 0.8 nM. Moreover, the IC50 was 1.7 nM with Blood (setting [16]) and 0.4 nM with THP-1 (setting [17]).
Take `Cc1ccc(C(=O)NC2CC2)cc1-c1cc2cnn(-c3ncccc3C(F)(F)F)c2n(C)c1=O`: in series [5], the Ki was determined as 2.3 nM. Moreover, the IC50 in the series on Blood (setting [16]) came to 24 nM; in the series on THP-1 (setting [17]) it was 14.4 nM.
The corresponding values for `Cc1ccc(C(=O)NC2(C)CC2)cc1-c1cc2cnn(-c3c(F)cccc3F)c2n(C)c1=O` are 1.7 nM, 11 nM and 2.7 nM.
On to `Cc1ccc(C(=O)NC2CC2)cc1-c1cc2c(C)nn(-c3c(F)cccc3F)c2n(C)c1=O`, for which the Ki in series [5] stood at 8 nM. In addition, the IC50 in the series with Blood (setting [16]) is 40 nM; with THP-1 (setting [17]) it was 2.7 nM.
As for `Cc1ccc(C(=O)NC2CC2)cc1-c1cc2cnn(-c3cc(F)ccc3F)c2n(C)c1=O`, in [5], the inhibitory constant (Ki) turned out to be 1.9 nM. Further, the Vd in [6] was determined as 0.955 L/kg. Further, the area under the curve AUC(0-inf) in series [7] came out at 782 ng·h/mL. The half-maximal inhibitory concentration (IC50) was found to be 3.7 nM with Blood (setting [16]) and 1.6 nM in the series on THP-1 (setting [17]). In [8], this molecule gave a clearance of 4.12 mL/min/kg. In [9], the half-life is 2.2 h. Moreover, the bioavailability in [10] came to 10%.
Take `Cc1ccc(C(=O)NC2CC2)cc1-c1cc2cnn(-c3ccccc3C)c2n(C)c1=O`: the inhibition constant (Ki) in [5] worked out at 1.9 nM. The IC50 in the series on Blood (setting [16]) stood at 12.1 nM; in the series on THP-1 (setting [17]), 4 nM.
Consider `Cc1ccc(C(=O)NC2CC2)cc1-c1ccc2c(-c3ccccc3F)nncc2c1`, for which the equilibrium dissociation constant (Kd) is 530 nM in [1], 2.4 nM in series [2], 320 nM in series [3] and 0.05 nM in series [4].
